Calls of active or inactive are those of the source. The rule behind the calls is not given here.
Tests used:
[1] = biological target: Glycogen synthase kinase-3 (Homo sapiens) (UniProt P49840+P49841); experiment: Inhibition of GSK3 in human A-375 cells harbouring TCF/LEF luciferase reporter gene assessed as increase in wnt signaling incubated for 5 hrs by Bright-Glo luciferase assay; type: cell-based
Summary of the method: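 A375 cells carried a lentiviral TCF/LEF-responsive luciferase reporter, selected with puromycin 1 μg/ml for 3 days. Cells were seeded at 10,000 per well and moved to 2% FBS medium. Agents were given at 0.5 nmol/L–1 μmol/L for 5 h, and luciferase was read with Bright-Glo substrate.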

A-375 [2] = experiment: Antiproliferative activity against human A-375 cells harboring BRAF V600E mutation assessed as reduction in cell viability incubated for 72 hrs by CellTitre-Glo assay; type: functional, cell-based; conditions: A-375, 72 h
Summary of the method: (§1)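 Cells seeded at 2,000 per well and left to adhere overnight. After 24 h, medium was switched to growth medium with 2% FBS. Test agent was added at 0.5 nmol/L to 10 μmol/L for 72 h. Viability was read by CellTiter-Glo luminescence. IC50 came from nonlinear regression sigmoidal dose-response fits.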

M14 [3] = experiment: Antiproliferative activity against human M14 cells harboring BRAF V600E mutation assessed as reduction in cell viability incubated for 72 hrs by CellTitre-Glo assay; type: functional, cell-based; conditions: M14, 72 h; summary of the method: as §1
[4] = Antiproliferative activity against human MEXF276 cells harboring BRAF V600E mutation assessed as reduction in cell viability incubated for 72 hrs by CellTitre-Glo assay; type: functional, cell-based; conditions: MEXF276, 72 h; summary of the method: as §1
[5] = Antiproliferative activity against human MEXF462 cells harboring BRAF V600E mutation assessed as reduction in cell viability incubated for 72 hrs by CellTitre-Glo assay; type: functional, cell-based; conditions: MEXF462, 72 h; summary of the method: as §1
SK-MEL-28 = experiment: Antiproliferative activity against human SK-MEL-28 cells harboring BRAF V600E mutation assessed as reduction in cell viability incubated for 72 hrs by CellTitre-Glo assay; type: functional, cell-based; conditions: SK-MEL-28, 72 h; summary of the method: as §1
A2058 = experiment: Antiproliferative activity against human A2058 cells harboring BRAF V600E/PTEN null mutation assessed as reduction in cell viability incubated for 72 hrs by CellTitre-Glo assay; type: functional, cell-based; conditions: A2058, 72 h; summary of the method: as §1
SK-MEL-2 = experiment: Antiproliferative activity against human SK-MEL-2 cells harboring NRAS Q61R mutation assessed as reduction in cell viability incubated for 72 hrs by CellTitre-Glo assay; type: functional, cell-based; conditions: SK-MEL-2, 72 h; summary of the method: as §1
CHL-1 = experiment: Antiproliferative activity against human CHL-1 cells assessed as reduction in cell viability incubated for 72 hrs by CellTitre-Glo assay; type: functional, cell-based; conditions: CHL-1, 72 h; summary of the method: as §1
[6] = Antiproliferative activity against human MEL1102 cells harboring NRAS Q61K mutation assessed as reduction in cell viability incubated for 72 hrs by CellTitre-Glo assay; type: functional, cell-based; conditions: MEL1102, 72 h; summary of the method: as §1
[7] = Antiproliferative activity against human MEXF1341 cells harboring NRAS Q61 mutation assessed as reduction in cell viability incubated for 72 hrs by CellTitre-Glo assay; type: functional, cell-based; conditions: MEXF1341, 72 h; summary of the method: as §1
[8] = Antiproliferative activity against human MEXF1792 cells harboring NRAS G13D mutation assessed as reduction in cell viability incubated for 72 hrs by CellTitre-Glo assay; type: functional, cell-based; conditions: MEXF1792, 72 h; summary of the method: as §1
A-375 [9] = experiment: Antiproliferative activity against human A-375 cells transfected with beta-catenin shRNA assessed as reduction in cell viability incubated for 72 hrs by CellTitre-Glo assay; type: functional, cell-based
Summary of the method: (§2)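 A375 or M14 cells were transduced with lentiviral shRNA particles (target or control) at MOI 2 with polybrene 8 μg/ml. Puromycin selection at 2 μg/ml began 48 h later, and knockdown was checked by immunoblot. Cells were seeded at 2,000 per well in 2% FBS medium, exposed to agents for 72 h, and read by CellTiter-Glo.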

M14 [10] = experiment: Antiproliferative activity against human M14 cells transfected with beta-catenin shRNA assessed as reduction in cell viability incubated for 72 hrs by CellTitre-Glo assay; type: functional, cell-based; summary of the method: as §2
A-375 [11] = experiment: Antiproliferative activity against human vemurafenib-resistant A-375 cells harboring BRAF V600E mutation assessed as reduction in cell viability incubated for 72 hrs by CellTitre-Glo assay; type: functional, cell-based; conditions: A-375, 72 h
Summary of the method: (§3)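 Resistant A375 or M14 lines were derived by growth in vemurafenib over 3 months. Cells were seeded at 2,000 per well and allowed to adhere overnight, then moved to 2% FBS growth medium. Agents were added at 0.5 nmol/L–10 μmol/L for 72 h. Viability was read by CellTiter-Glo, and IC50 was taken from sigmoidal nonlinear regression.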

M14 [12] = experiment: Antiproliferative activity against human vemurafenib-resistant M14 cells harboring BRAF V600E mutation assessed as reduction in cell viability incubated for 72 hrs by CellTitre-Glo assay; type: functional, cell-based; conditions: M14, 72 h; summary of the method: as §3
A-375 [13] = experiment: Antiproliferative activity against human A-375 cells transfected with Axin1 shRNA assessed as reduction in cell viability incubated for 72 hrs by CellTitre-Glo assay; type: functional, cell-based; summary of the method: as §2
M14 [14] = experiment: Antiproliferative activity against human M14 cells transfected with Axin1 shRNA assessed as reduction in cell viability incubated for 72 hrs by CellTitre-Glo assay; type: functional, cell-based; summary of the method: as §2

Sequence of Glycogen synthase kinase-3 (Homo sapiens) (P49840 whole entry, looked up): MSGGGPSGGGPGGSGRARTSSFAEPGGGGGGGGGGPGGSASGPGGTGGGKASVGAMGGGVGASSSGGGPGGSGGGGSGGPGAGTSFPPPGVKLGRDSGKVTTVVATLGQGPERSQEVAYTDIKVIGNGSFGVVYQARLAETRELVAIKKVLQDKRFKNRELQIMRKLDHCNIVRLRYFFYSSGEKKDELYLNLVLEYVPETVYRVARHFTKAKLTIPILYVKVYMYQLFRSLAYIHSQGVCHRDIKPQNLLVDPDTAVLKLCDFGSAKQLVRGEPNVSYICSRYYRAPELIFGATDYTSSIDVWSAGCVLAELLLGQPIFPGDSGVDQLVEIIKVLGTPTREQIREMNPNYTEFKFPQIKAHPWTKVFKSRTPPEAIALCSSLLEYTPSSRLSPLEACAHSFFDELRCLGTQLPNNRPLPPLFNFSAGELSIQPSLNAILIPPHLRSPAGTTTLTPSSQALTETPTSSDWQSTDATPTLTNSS
Sequence of Glycogen synthase kinase-3 (Homo sapiens) (P49841 whole entry, looked up): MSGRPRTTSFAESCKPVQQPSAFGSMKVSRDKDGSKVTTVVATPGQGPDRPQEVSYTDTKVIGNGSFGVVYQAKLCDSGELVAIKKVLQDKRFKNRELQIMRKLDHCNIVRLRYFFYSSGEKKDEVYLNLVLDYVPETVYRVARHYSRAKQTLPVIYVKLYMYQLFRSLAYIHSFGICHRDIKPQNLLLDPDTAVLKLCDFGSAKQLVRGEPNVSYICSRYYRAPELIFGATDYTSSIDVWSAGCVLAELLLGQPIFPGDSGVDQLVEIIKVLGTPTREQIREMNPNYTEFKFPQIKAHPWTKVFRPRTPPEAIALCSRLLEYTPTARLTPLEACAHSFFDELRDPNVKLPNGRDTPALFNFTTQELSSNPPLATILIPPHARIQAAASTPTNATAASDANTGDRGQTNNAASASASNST

For `CC(=O)O/N=C1/C(=C2/C(=O)Nc3cc(Br)ccc32)Nc2ccccc21` [6-BROMOINDIRUBIN-3'-ACETOXIME], the inhibition [1] was “Active”, the IC50 (A-375 [2]) was 914 nM and the IC50 (M14 [3]) was 646 nM. The IC50 [4] was 954 nM, the IC50 [5] was 605 nM and the IC50 (SK-MEL-28) was > 5000 nM. It also gave an IC50 (A2058) of 361 nM, an IC50 (SK-MEL-2) of 942 nM and an IC50 (CHL-1) of 1460 nM. It also gave an IC50 [6] of 750 nM, an IC50 [7] of 1150 nM and an IC50 [8] of 4940 nM.

For `CCCS(=O)(=O)Nc1ccc(F)c(C(=O)c2c[nH]c3ncc(-c4ccc(Cl)cc4)cc23)c1F` [VEMURAFENIB], the IC50 (A-375 [2]) was 102 nM, the IC50 (M14 [3]) was 88 nM and the IC50 (SK-MEL-2) was > 10000 nM. For the same compound, the IC50 (CHL-1) was > 10000 nM, the IC50 [6] was 1260 nM and the Activity (A-375 [9]) was “Active”. For the same compound, the Activity (M14 [10]) was “Active”, the IC50 (A-375 [11]) was 5480 nM and the IC50 (M14 [12]) was 3860 nM. For the same compound, the Activity (A-375 [13]) was “Active” and the Activity (M14 [14]) was “Active”.

With `Nc1nc2ccc(OC(F)(F)F)cc2s1` the inhibition [1] was “Active”.

From ChEMBL document CHEMBL5653620, “Activating the Wnt/β-Catenin Pathway for the Treatment of Melanoma--Application of LY2090314, a Novel Selective Inhibitor of Glycogen Synthase Kinase-3” (PLoS One, 2015)
